According to ChEMBL document CHEMBL3352155, “Synthesis, antitumor activity, and structure-activity relationship study of trihydroxylated 2,4,6-triphenyl pyridines as potent and selective topoisomerase II inhibitors” (Eur J Med Chem, 2014):
Structures can show the parent of a compound that is named as a salt.

Columns and labels:
[1] = Cytotoxicity against human HCT15 cells […] by CCK-8 assay; assay type: functional, cell-based; details: HCT-15
How it was run: (§1)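 Cells were seeded at 2–4 × 10^4 per well and grown overnight in medium with 10% FBS at 37 °C under 5% CO2. On day 2, after 4 h FBS starvation, the medium was replaced with medium holding graded compound concentrations. On day 4, CCK-8 was added for 4 h and A450 was read. IC50 came from a four-parameter logistic fit; three experiments run in triplicate.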

[2] = target: T1, DNA topoisomerase 1 (Homo sapiens) (UniProt P11387); experiment: Inhibition of recombinant human DNA topoisomerase 1 assessed as relaxation of supercoiled DNA pBR322 at 100 uM after 30 mins using ethidium bromide staining by agarose gel electrophoresis
T1 sequence (whole entry): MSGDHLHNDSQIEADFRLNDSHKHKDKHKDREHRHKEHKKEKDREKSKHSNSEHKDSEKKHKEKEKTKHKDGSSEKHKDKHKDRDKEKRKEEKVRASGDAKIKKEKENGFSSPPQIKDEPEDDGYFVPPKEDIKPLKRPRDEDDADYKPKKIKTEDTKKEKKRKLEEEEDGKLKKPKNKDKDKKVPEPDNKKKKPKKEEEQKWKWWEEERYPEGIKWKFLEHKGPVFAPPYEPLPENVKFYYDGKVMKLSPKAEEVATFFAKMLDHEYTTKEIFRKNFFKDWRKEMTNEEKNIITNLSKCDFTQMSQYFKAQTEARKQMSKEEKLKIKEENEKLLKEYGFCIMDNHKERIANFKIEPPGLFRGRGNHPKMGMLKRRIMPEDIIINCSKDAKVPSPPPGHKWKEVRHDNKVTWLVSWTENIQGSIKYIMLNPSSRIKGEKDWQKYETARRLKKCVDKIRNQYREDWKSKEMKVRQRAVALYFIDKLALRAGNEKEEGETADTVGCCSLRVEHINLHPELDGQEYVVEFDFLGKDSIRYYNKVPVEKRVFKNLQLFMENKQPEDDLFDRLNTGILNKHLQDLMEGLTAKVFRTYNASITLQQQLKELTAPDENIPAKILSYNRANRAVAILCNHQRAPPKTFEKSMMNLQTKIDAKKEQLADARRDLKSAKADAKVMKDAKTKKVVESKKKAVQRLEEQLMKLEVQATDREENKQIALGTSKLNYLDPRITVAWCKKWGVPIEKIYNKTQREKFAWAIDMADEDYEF
How it was run: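 A mix of 100 ng supercoiled pBR322 and 1 unit recombinant human topo I, with or without compound, was held 30 min at 37 °C. Buffer was 10 mM Tris-HCl pH 7.9, 150 mM NaCl, 0.1% BSA, 1 mM spermidine and 5% glycerol. A sarcosyl stop solution ended the reaction. Products ran on 1% agarose in TAE at 15 V for 7 h, were stained with ethidium bromide and quantitated under UV.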

[3] = system: T47D; experiment: Cytotoxicity against human T47D cells after 4 days by CCK-8 assay; assay type: functional, cell-based; details: 96 h; how it was run: as §1
[4] = target: DNA topoisomerase 2-alpha (Homo sapiens) (UniProt P11388); experiment: Inhibition of recombinant human DNA topoisomerase 2alpha assessed as relaxation of supercoiled DNA pBR322 at 20 uM after 30 mins using ethidium bromide staining by agarose gel electrophoresis
How it was run: (§2)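 The reaction held 200 ng supercoiled pBR322 with 1 unit human topo IIα, with or without compound, for 30 min at 30 °C. Buffer was 10 mM Tris-HCl pH 7.9, 50 mM NaCl, 5 mM MgCl2, 1 mM EDTA, 1 mM ATP and BSA. EDTA was added to stop it. Products ran on 1% agarose in TAE at 25 V for 4 h, were stained with ethidium bromide, and supercoiled DNA was quantitated under UV.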

[5] = target: DNA topoisomerase 2-alpha (Homo sapiens) (UniProt P11388); experiment: Inhibition of recombinant human DNA topoisomerase 2alpha assessed as relaxation of supercoiled DNA pBR322 at 100 uM after 30 mins using ethidium bromide staining by agarose gel electrophoresis; how it was run: as §2
[6] = system: DU-145; experiment: Cytotoxicity against human DU145 cells after 4 days by CCK-8 assay; assay type: functional, cell-based; details: DU-145, 96 h; how it was run: as §1
[7] = system: HEK293; experiment: Cytotoxicity against HEK293 cells after 4 days by CCK-8 assay; assay type: cell-based; details: Homo sapiens, HEK293, 96 h; how it was run: as §1

Sequence of DNA topoisomerase 2-alpha (Homo sapiens) (P11388 whole entry): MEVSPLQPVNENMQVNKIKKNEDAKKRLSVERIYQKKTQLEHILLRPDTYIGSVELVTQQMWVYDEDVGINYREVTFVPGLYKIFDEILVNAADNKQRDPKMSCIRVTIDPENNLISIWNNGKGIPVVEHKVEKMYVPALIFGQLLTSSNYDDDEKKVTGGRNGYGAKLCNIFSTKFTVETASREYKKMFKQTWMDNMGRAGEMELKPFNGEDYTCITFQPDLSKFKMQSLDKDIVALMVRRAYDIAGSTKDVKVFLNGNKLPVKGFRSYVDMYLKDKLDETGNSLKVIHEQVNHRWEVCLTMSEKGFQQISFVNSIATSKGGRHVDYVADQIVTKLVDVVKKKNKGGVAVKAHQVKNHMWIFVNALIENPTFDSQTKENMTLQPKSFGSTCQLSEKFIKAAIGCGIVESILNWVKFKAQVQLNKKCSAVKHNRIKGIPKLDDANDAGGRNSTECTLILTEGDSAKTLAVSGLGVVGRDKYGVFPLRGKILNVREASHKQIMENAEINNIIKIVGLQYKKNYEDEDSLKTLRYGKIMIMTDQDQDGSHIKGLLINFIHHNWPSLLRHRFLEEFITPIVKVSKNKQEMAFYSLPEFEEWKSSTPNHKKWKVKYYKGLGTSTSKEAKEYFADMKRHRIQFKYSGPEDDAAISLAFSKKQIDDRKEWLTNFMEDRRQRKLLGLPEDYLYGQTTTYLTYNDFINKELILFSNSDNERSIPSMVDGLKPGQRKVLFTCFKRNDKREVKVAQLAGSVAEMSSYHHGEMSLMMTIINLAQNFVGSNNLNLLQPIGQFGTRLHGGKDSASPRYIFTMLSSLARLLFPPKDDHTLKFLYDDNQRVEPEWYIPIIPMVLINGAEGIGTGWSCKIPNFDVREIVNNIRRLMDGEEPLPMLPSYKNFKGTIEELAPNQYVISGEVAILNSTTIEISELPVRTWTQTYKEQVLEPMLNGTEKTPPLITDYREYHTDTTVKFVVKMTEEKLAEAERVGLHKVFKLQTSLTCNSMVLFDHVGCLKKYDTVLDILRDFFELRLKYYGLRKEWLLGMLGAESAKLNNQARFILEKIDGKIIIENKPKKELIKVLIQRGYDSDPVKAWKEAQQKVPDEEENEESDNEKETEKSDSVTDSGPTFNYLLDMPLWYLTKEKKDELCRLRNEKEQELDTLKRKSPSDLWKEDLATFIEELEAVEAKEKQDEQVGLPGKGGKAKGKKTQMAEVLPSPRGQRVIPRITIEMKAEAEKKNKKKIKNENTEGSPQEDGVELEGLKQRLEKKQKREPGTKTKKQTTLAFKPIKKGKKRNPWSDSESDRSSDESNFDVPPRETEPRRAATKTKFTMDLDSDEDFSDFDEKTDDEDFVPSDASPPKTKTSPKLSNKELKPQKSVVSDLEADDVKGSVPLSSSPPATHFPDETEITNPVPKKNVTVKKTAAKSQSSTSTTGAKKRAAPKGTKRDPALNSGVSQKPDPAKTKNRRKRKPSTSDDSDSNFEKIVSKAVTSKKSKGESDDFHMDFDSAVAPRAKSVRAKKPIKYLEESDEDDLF

SMILES	IC50 [1] [µM]	inhibition [2] [%]	IC50 [3] [µM]	inhibition [4] [%]	inhibition [5] [%]	IC50 [6] [µM]	IC50 [7] [µM]
Oc1ccc(-c2cc(-c3ccc(O)cc3)nc(-c3cccc(O)c3)c2)cc1	3.52	0	4.47	15.8	100	5.8	0.84
Oc1cccc(-c2cc(-c3cccc(O)c3)nc(-c3ccccc3O)c2)c1	> 50	1.9	> 50		11.3	> 50	> 50
Oc1ccc(-c2cc(-c3ccc(O)cc3)nc(-c3ccc(O)cc3)c2)cc1	5.12	3.8	4.27	7.9	79.1	3.16	0.79
Oc1ccc(-c2cc(-c3ccc(O)cc3)nc(-c3ccccc3O)c2)cc1	> 50	0	> 50	1.8	44	> 50	26.3
Oc1ccc(-c2cc(-c3ccccc3O)nc(-c3ccccc3O)c2)cc1	> 50	3.7	18.3	2.9	46.9	> 50	> 50
Oc1cccc(-c2cc(-c3ccccc3O)nc(-c3ccccc3O)c2)c1	5.02	4.9	3.42	7.1	99.4	5.4	0.08
Oc1ccc(-c2cc(-c3cccc(O)c3)cc(-c3cccc(O)c3)n2)cc1	3.09	0	3.92	3.7	100	1.94	1.56
Oc1ccc(-c2cc(-c3cccc(O)c3)nc(-c3cccc(O)c3)c2)cc1	3.81	0	2.23	9.6	100	1.76	0.73
CC[C@@]1(O)C(=O)OCc2c1cc1n(c2=O)Cc2cc3ccccc3nc2-1 [CAMPTOTHECIN]	1.98		0.75				0.28
Oc1ccc(-c2cc(-c3ccccc3O)cc(-c3cccc(O)c3)n2)cc1	4.85	0	0.65	7.4	92.2	5.37	5.65
Oc1ccc(-c2cc(-c3ccccc3O)cc(-c3ccc(O)cc3)n2)cc1	1.92	0.4	5.35	5.4	100	0.98	0.78
Oc1cccc(-c2cc(-c3ccccc3O)cc(-c3cccc(O)c3)n2)c1	5.15	0	4.57	9.3	100	> 50	0.13
Oc1ccccc1-c1cc(-c2ccccc2O)nc(-c2ccccc2O)c1	2.18	0	2.51	10.1	95.1	5.04	0.14
Oc1ccc(-c2cc(-c3ccccc3O)cc(-c3ccccc3O)n2)cc1	8.24	0.3	0.96	21.3	77.6	0.36	6.99
Oc1ccc(-c2cc(-c3cccc(O)c3)nc(-c3ccccc3O)c2)cc1	5.83	1.5	4.81	38.5	80.6	3.42	7.42
Oc1ccc(-c2cc(-c3cccc(O)c3)cc(-c3ccc(O)cc3)n2)cc1	> 50	0	4.07	48.2	90.1	1.4	> 50
Oc1cccc(-c2cc(-c3ccccc3O)cc(-c3ccccc3O)n2)c1	3.39	0	5.76	6.6	87.9	3.98	0.73
COc1cc([C@@H]2c3cc4c(cc3[C@@H](O[C@@H]3O[C@@H]5CO[C@@H](C)O[C@H]5[C@H](O)[C@H]3O)[C@H]3COC(=O)[C@H]23)OCO4)cc(OC)c1O [ETOPOSIDE]	7.74		8.74				1.04
COc1cccc2c1C(=O)c1c(O)c3c(c(O)c1C2=O)C[C@@](O)(C(=O)CO)C[C@@H]3O[C@H]1C[C@H](N)[C@H](O)[C@H](C)O1 [DOXORUBICIN HYDROCHLORIDE]			3.12			3.89	1.22
Oc1cccc(-c2cc(-c3cccc(O)c3)nc(-c3cccc(O)c3)c2)c1	3.95	0	2.05	8.3	100	4.04	0.74
Oc1ccc(-c2cc(-c3cccc(O)c3)cc(-c3ccccc3O)n2)cc1	> 50	8.4	> 50	1.6	31.3	> 50	> 50
